Data taken from PubChem BioAssay.
Activity calls are given as the source filed them.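 The calls were made as follows, unless noted: active = viability at or under a set limit in both replicates, limit being median viability minus 3 SD (cut at about 48% in these data, passing the limit was not always enough); inconclusive = at or under the limit in just one replicate; inactive = at or above the limit in both replicates.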

Columns and labels:
[1] = Her2 expression decrease, cell viability multiplex – SKBR3 breast tumor cells, AlphaScreen, ATP viability, primary screen (AID 461;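 active = Her2 level under about 52% in both replicate screens, with viability over 70% of control, limit read from the data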;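 as to Her2 level: lower value means less Her2 protein in the cells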;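 as to viability: percent of carrier control wells set as 100% viability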); details: SKBR3 Her2 protein level, 18-24 h, measured here: SKBR3 viability, ATP luminescence, at 10 µM
[2] = molecular target: Receptor tyrosine-protein kinase erbB-2 (Homo sapiens) (UniProt P04626); experiment: as above; details: 18-24 h, at 10 µM, stronger effect = lower value
[3] = reduced viability of SK-BR-3 breast cancer cells – cell-based, 24 h, human, pilot screen (AID 572;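 active = viability at or below 10% of carrier control in both of two separate runs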;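 also: compound exposure lasted between 18 and 24 h rather than exactly 24 h; 100% = carrier-treated control wells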); details: SK-BR-3 viability, CellTiter-Glo luminescence, at 10 µM, stronger effect = lower value
[4] = HUVEC growth inhibition – cell-based, human, primary screen (AID 575;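 active = viability at or below 30% in both replicate assays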;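 also: 100% = median of untreated cell wells with 0.1% DMSO on each plate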); details: HUVEC proliferation, CellTiter-Glo luminescence, 72 h; at 10 µM; stronger effect = lower value
Method in brief: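 Timing: 72 h treatment at 37 °C; material: HUVEC primary cells; technique: CellTiter-Glo luminescence measuring cellular ATP; controls: vehicle and MePR control wells; measure: percent of median DMSO-control luminescence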

[5] = H69AR cell proliferation blockers – human, duplicate replicates, primary screen (AID 580); details: H69AR lung tumor cells viability, ATP luminescence, 72 h; at 10 µM; stronger effect = lower value;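 also: 100% = mean luminescence of untreated wells and 0% = no signal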
[6] = MRP1 drug-resistance reversers in H69AR cells – cell-based, doxorubicin co-treatment, pilot screen (AID 601;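 active = viability loss from added drug above about 55%, and viability with drug at most 40%, in both replicates, limit read from the data, passing the limit was not always enough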); details: CellTiter-Glo, 72 h, at 10 µM; for differential viability (reversal): stronger effect = higher value
[7] = yeast transport mutant growth inhibition pilot in 384-well plates, post-Golgi transport modulator project (AID 636; in the data active = inhibition above about 31%); details: absorbance 615 nm, about 18 h, stronger effect = higher value
[8] = growth suppression of yeast trafficking mutant, preliminary HTS, modulators of trafficking downstream of Golgi apparatus project, 1536-format plate, OD 615 nm (AID 637; in the data active = inhibition above about 30%); details: yeast transport mutant growth, absorbance 615 nm, 18 h; stronger effect = higher value
[9] = H69AR cells + 2 uM doxorubicin, measured here: viability with 2 uM doxorubicin, stronger effect = lower value
[10] = H69AR cells, compound alone cytotoxicity

Chain of Receptor tyrosine-protein kinase erbB-2 (Homo sapiens) (P04626 whole entry, looked up): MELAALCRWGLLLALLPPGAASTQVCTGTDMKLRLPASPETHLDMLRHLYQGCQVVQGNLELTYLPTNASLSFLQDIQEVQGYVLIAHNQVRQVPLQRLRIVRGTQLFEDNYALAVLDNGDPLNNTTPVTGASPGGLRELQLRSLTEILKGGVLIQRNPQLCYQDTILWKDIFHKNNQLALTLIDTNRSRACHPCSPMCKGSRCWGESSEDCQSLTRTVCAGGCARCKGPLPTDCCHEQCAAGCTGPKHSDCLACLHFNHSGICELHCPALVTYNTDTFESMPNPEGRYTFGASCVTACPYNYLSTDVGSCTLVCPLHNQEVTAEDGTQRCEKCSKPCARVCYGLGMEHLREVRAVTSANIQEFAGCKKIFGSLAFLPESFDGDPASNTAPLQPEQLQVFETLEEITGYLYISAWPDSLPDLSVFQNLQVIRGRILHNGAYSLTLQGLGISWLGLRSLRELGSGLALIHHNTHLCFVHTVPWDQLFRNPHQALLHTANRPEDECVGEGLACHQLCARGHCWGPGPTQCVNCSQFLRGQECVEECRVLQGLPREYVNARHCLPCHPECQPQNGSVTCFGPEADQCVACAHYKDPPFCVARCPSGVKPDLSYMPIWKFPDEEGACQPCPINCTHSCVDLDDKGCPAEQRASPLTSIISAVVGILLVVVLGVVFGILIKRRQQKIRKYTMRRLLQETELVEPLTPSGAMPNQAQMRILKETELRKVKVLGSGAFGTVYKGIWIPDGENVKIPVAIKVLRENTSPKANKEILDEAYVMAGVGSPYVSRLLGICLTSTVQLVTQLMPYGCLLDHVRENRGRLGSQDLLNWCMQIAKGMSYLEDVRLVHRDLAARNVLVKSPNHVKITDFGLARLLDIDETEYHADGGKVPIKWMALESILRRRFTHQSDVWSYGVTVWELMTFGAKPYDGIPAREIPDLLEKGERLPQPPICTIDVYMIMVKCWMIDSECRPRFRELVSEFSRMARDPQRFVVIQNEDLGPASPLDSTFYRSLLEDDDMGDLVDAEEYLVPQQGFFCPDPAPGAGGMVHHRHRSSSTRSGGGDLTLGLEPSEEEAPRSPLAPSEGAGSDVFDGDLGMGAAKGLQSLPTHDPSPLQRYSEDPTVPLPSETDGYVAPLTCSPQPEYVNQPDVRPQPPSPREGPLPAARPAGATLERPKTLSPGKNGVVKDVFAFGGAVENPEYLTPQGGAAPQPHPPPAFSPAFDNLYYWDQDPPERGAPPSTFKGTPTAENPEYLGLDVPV

COc1ccc(C2C3=C(CC(C)(C)CC3=O)Oc3ncn4nc(-c5cccnc5)nc4c32)cc1 (stereo not given)
viability [1]: 96%
Her2 level [2]: 84.5% (inactive)
viability [3]: 96% (inactive)
viability [4]: 108% (inactive)
viability [5]: 105% (inactive)
differential viability (reversal) ([6]; H69AR cells + 2 uM doxorubicin): 14.3% (inactive)
viability [6, 9]: 90.9%
viability [6, 10]: 105%
inhibition [7]: -9.05% (inactive)
inhibition [8]: 0% (inactive)

Nn1c(SCC(=O)Nc2ccc(Oc3ccccc3)cc2)nnc1C1CC1
viability [1]: 98.5%
Her2 level [2]: 100% (inactive)
viability [3]: 98.5% (inactive)
viability [4]: 69.1% (inactive)
viability [5]: 75.7% (inactive)
differential viability (reversal) ([6]; H69AR cells + 2 uM doxorubicin): -9.75% (inactive)
viability [6, 9]: 85.4%
viability [6, 10]: 75.7%
inhibition [7]: -5.6% (inactive)
inhibition [8]: -12.1% (inactive)

C=CCn1c(SCC(=O)NCCCC)nc2scc(-c3ccco3)c2c1=O
viability [1]: 91.5%
Her2 level [2]: 75.5% (inactive)
viability [3]: 91.5% (inactive)
viability [4]: 95.4% (inactive)
viability [5]: 88.8% (inactive)
differential viability (reversal) ([6]; H69AR cells + 2 uM doxorubicin): 2.11% (inactive)
viability [6, 9]: 86.7%
viability [6, 10]: 88.8%
inhibition [7]: 0.13% (inactive)
inhibition [8]: -1.48% (inactive)

O=C(OCc1nnc(-c2ccccc2)o1)c1ccc2ccccc2n1
viability [1]: 106%
Her2 level [2]: 116% (inactive)
viability [3]: 106% (inactive)
viability [4]: 100% (inactive)
viability [5]: 89.4% (inactive)
differential viability (reversal) ([6]; H69AR cells + 2 uM doxorubicin): -0.715% (inactive)
viability [6, 9]: 90.1%
viability [6, 10]: 89.4%
inhibition [7]: 3.15% (inactive)
inhibition [8]: 23.2% (inactive)

Oc1ccc2cccnc2c1
viability [1]: 94.5%
Her2 level [2]: 108% (inactive)
viability [3]: 94.5% (inactive)
viability [4]: 107% (inactive)
viability [5]: 106% (inactive)
differential viability (reversal) ([6]; H69AR cells + 2 uM doxorubicin): 5.68% (inactive)
viability [6, 9]: 100%
viability [6, 10]: 106%
inhibition [7]: -4.8% (inactive)
inhibition [8]: -8.41% (inactive)

COc1ccccc1NC(=O)C1=C(C)Nc2ncnn2C1c1ccc(C)o1 (stereo not given)
viability [1]: 87.5%
Her2 level [2]: 99% (inactive)
viability [3]: 87.5% (inactive)
viability [4]: 104% (inactive)
viability [5]: 99.3% (inactive)
differential viability (reversal) ([6]; H69AR cells + 2 uM doxorubicin): 11.7% (inactive)
viability [6, 9]: 87.6%
viability [6, 10]: 99.3%
inhibition [7]: -0.26% (inactive)
inhibition [8]: -2.79% (inactive)

COc1cccc(C(=O)Nc2ccc(N(C)C)cc2)c1OC
viability [1]: 97%
Her2 level [2]: 78.5% (inactive)
viability [3]: 97% (inactive)
viability [4]: 90% (inactive)
viability [5]: 90.9% (inactive)
differential viability (reversal) ([6]; H69AR cells + 2 uM doxorubicin): 10.3% (inactive)
viability [6, 9]: 80.5%
viability [6, 10]: 90.9%
inhibition [7]: -3.68% (inactive)
inhibition [8]: -1.27% (inactive)

COC(=O)c1c(N)n(-c2cc(OC)cc(OC)c2)c2nc3ccccc3nc12
viability [1]: 85.5%
Her2 level [2]: 93% (inactive)
viability [3]: 85.5% (inactive)
viability [4]: 61.7% (inactive)
viability [5]: 101% (inactive)
differential viability (reversal) ([6]; H69AR cells + 2 uM doxorubicin): 10.6% (inactive)
viability [6, 9]: 90.5%
viability [6, 10]: 101%
inhibition [7]: -6.35% (inactive)
inhibition [8]: 3.83% (inactive)

Cc1cc(NC(=O)c2ccc3c(c2)C(=O)N(Cc2cccnc2)C3=O)no1
viability [1]: 96.5%
Her2 level [2]: 110% (inactive)
viability [3]: 96.5% (inactive)
viability [4]: 106% (inactive)
viability [5]: 102% (inactive)
differential viability (reversal) ([6]; H69AR cells + 2 uM doxorubicin): 0.045% (inactive)
viability [6, 9]: 102%
viability [6, 10]: 102%
inhibition [7]: -1.07% (inactive)
inhibition [8]: 12.5% (inactive)

CSCCC(NS(=O)(=O)c1ccc2c(c1)oc(=O)n2C)C(=O)NC1CCCCC1 (stereo not given)
viability [1]: 91%
Her2 level [2]: 110% (inactive)
viability [3]: 91% (inactive)
viability [4]: 87.4% (inactive)
viability [5]: 103% (inactive)
differential viability (reversal) ([6]; H69AR cells + 2 uM doxorubicin): 12.6% (inactive)
viability [6, 9]: 90.1%
viability [6, 10]: 103%
inhibition [7]: 0.9% (inactive)
inhibition [8]: -3.17% (inactive)

O=C(c1ccco1)N1CCN(/C(=N/S(=O)(=O)c2cccs2)c2ccccc2Cl)CC1
viability [1]: 77%
Her2 level [2]: 81% (inactive)
viability [3]: 77% (inactive)
viability [4]: 88.7% (inactive)
viability [5]: 93.1% (inactive)
differential viability (reversal) ([6]; H69AR cells + 2 uM doxorubicin): 0.85% (inactive)
viability [6, 9]: 92.3%
viability [6, 10]: 93.1%
inhibition [7]: -4.73% (inactive)
inhibition [8]: -3.77% (inactive)

CCCCOc1ccc(-c2nnn(CC(=O)NCc3ccco3)n2)cc1
viability [1]: 82.5%
Her2 level [2]: 81% (inactive)
viability [3]: 82.5% (inactive)
viability [4]: 57.3% (inactive)
viability [5]: 23.9% (active)
differential viability (reversal) ([6]; H69AR cells + 2 uM doxorubicin): -30.3% (inactive)
viability [6, 9]: 54.3%
viability [6, 10]: 23.9%
inhibition [7]: -1.18% (inactive)
inhibition [8]: 4.1% (inactive)

CC(=O)Nc1c(-c2ccc(F)cc2)nc2ccccn12
viability [1]: 94.5%
Her2 level [2]: 107% (inactive)
viability [3]: 94.5% (inactive)
viability [4]: 114% (inactive)
viability [5]: 87.7% (inactive)
differential viability (reversal) ([6]; H69AR cells + 2 uM doxorubicin): -19.5% (inactive)
viability [6, 9]: 107%
viability [6, 10]: 87.7%
inhibition [7]: -4.67% (inactive)
inhibition [8]: 1% (inactive)

Cc1nc(N2CCOCC2)[nH]c(=O)c1CCC(C)C
viability [1]: 120%
Her2 level [2]: 82% (inactive)
viability [3]: 120% (inactive)
viability [4]: 87.7% (inactive)
viability [5]: 91.9% (inactive)
differential viability (reversal) ([6]; H69AR cells + 2 uM doxorubicin): 0.88% (inactive)
viability [6, 9]: 91%
viability [6, 10]: 91.9%
inhibition [7]: -1.58% (inactive)
inhibition [8]: 1.11% (inactive)
